Assay results as given in publication PMC5808564 (ChemMedChem, 2017).
In brackets after ≈: the same amount, converted by molar mass.

How the values were obtained:
[1] = target: Dopamine transporter (DAT) (Homo sapiens, UniProt Q01959); assay: PanLabs LeadProfilingScreen radioligand binding; settings: read-out: percent inhibition
Outline: (§1)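 Test compound screened once, at 10 μM, against a panel of mammalian targets; each run in duplicate. Values are percent inhibition at that single concentration; no IC50 determinations were made.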

[2] = Microsomal stability, human; type: in vitro ADME
[3] = Plasma stability, human; type: in vitro ADME
[4] = target: T1, human HK 4 (human glucokinase, hGlk) (Homo sapiens, UniProt P35557); assay: Specificity assay against human glucokinase; type: biochemical; settings: read-out: % hGlk inhibition (10 μM)
T1 sequence (P35557 1-465): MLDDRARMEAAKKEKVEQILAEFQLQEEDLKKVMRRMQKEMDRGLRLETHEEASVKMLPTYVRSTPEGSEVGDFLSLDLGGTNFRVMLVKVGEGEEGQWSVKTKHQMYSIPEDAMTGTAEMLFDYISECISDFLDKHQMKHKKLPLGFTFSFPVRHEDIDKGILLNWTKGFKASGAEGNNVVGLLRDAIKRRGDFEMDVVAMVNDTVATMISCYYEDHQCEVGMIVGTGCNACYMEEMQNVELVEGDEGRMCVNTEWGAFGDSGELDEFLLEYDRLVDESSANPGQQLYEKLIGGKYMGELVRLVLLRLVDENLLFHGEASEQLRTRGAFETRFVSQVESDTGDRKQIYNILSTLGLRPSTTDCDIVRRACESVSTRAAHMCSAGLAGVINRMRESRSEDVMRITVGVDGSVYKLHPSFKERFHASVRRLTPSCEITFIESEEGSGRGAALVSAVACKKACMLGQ
Outline: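 Uses human hexokinase 4 (glucokinase; GenBank BC001890). Activity is read through a coupled reaction in which glucose-6-phosphate dehydrogenase converts the glucose-6-phosphate formed to 6-phosphogluconate. The coincident NADPH formation is followed at 340 nm.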

[5] = target: recombinant T. brucei hexokinase 1 (rTbHK1) (Trypanosoma brucei, UniProt Q38C42); assay: biochemical; type: biochemical; settings: compared to bromide 2
[6] = Plasma protein binding; type: in vitro ADME; settings: mouse, mouse species
[7] = target: Dopamine D3 (Homo sapiens, UniProt P35462); assay: PanLabs LeadProfilingScreen radioligand binding; settings: read-out: percent inhibition
Chain of Dopamine D3 (P35462 whole entry): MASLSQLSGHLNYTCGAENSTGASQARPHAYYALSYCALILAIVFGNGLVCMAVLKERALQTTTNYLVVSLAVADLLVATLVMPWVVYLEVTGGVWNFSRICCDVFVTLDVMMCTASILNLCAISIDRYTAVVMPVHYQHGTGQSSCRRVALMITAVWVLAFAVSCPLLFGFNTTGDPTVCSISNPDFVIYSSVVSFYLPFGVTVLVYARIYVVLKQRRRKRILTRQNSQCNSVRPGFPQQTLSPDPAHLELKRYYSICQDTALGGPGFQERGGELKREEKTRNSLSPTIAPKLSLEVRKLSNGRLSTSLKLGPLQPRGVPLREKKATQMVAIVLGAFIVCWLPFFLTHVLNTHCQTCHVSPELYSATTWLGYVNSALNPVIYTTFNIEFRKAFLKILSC
Outline: as §1

[8] = Microsomal stability, mouse; type: in vitro ADME
[9] = Plasma stability, mouse; type: in vitro ADME
[10] = target: T2, Adrenergic α1B (Rattus norvegicus, UniProt P15823); assay: PanLabs LeadProfilingScreen radioligand binding; settings: read-out: percent inhibition
T2 sequence (P15823 1-515): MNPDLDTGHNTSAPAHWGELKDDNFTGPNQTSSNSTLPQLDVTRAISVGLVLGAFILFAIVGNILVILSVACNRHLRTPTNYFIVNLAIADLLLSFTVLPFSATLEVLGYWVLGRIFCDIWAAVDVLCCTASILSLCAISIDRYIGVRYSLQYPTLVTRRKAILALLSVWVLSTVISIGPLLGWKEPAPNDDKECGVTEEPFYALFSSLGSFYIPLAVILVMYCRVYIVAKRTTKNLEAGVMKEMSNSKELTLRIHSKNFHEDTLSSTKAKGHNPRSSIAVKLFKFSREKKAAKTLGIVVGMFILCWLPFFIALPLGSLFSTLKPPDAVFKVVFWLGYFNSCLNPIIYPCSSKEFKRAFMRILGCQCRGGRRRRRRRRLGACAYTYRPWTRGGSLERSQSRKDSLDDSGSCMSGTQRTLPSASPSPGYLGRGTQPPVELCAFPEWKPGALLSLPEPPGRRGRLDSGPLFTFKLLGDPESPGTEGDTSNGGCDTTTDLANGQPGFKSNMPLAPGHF
Outline: as §1

[11] = PAMPA permeability
[12] = target: Dopamine D1 (Homo sapiens, UniProt P21728); assay: PanLabs LeadProfilingScreen radioligand binding; settings: read-out: percent inhibition
Chain of Dopamine D1 (P21728 whole entry): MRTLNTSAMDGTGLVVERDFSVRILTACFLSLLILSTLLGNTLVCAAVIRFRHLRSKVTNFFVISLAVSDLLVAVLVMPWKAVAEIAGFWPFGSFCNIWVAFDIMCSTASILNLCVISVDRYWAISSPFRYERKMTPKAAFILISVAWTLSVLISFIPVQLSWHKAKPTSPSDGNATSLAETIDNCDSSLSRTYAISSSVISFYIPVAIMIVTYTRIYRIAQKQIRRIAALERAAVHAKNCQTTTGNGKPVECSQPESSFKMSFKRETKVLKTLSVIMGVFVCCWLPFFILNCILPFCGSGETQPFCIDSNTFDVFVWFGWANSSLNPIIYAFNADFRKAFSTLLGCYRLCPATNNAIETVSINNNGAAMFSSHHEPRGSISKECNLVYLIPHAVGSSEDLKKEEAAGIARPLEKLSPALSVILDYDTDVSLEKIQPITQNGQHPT
Outline: as §1

[13] = Aqueous solubility, kinetic solubility method; settings: pH 7.4
[14] = target: Histamine H2 (Homo sapiens, UniProt P25021); assay: PanLabs LeadProfilingScreen radioligand binding; settings: read-out: percent inhibition
Chain of Histamine H2 (P25021 whole entry): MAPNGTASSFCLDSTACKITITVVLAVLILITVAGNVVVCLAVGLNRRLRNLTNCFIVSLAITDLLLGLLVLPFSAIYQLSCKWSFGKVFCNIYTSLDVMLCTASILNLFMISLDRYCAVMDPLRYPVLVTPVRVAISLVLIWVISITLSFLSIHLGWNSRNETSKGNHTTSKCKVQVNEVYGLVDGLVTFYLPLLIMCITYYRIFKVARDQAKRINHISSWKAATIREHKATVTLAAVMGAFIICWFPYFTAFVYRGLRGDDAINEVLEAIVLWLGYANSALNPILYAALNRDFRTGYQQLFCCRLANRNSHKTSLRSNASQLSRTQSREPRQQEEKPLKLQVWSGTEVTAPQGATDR
Outline: as §1

[15] = target: T3, Serotonin (5-hydroxytryptamine) 5-HT1A (Homo sapiens, UniProt P08908); assay: PanLabs LeadProfilingScreen radioligand binding; settings: read-out: percent inhibition
T3 sequence (P08908 1-422): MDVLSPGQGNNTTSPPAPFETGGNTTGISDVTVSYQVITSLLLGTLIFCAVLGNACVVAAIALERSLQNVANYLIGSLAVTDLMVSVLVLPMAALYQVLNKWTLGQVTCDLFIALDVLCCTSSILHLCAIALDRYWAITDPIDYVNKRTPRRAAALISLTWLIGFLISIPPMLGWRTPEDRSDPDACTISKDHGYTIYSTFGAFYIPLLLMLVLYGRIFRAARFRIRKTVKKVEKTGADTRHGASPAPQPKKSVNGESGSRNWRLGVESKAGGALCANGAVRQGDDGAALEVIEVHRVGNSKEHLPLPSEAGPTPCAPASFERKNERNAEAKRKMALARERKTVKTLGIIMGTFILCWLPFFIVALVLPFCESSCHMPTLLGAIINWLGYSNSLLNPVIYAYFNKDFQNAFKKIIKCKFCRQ
Outline: as §1

[16] = tested on: IMR-90 human cells; assay: Human cell line toxicity testing; type: cell-based; settings: Homo sapiens, IMR-90, read-out: IMR90 toxicity (EC50)
[17] = target: T4, Leukotriene, cysteinyl CysLT1 (Homo sapiens, UniProt Q9Y271); assay: PanLabs LeadProfilingScreen radioligand binding; settings: read-out: percent inhibition
T4 sequence (Q9Y271 1-337): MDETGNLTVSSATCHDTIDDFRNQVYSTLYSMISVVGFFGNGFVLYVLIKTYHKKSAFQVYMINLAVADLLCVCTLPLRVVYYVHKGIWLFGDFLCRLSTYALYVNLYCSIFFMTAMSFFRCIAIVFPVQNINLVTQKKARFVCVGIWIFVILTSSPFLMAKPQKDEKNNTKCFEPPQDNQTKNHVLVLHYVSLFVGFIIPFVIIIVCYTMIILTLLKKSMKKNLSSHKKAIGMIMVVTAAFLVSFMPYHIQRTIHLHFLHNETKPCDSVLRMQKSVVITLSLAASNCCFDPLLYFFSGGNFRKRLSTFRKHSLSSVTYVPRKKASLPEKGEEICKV
Outline: as §1

[18] = tested on: T. brucei bloodstream form (BSF) parasites (cell line 90-13, a 427 strain); assay: microbe, parasite or virus in culture; type: cell-based, Trypanosoma brucei; settings: BLD = below level of detection
[19] = tested on: Thyroid hormone; assay: PanLabs LeadProfilingScreen radioligand binding; settings: 10 μM, duplicate, rat
Outline: as §1

Chain of Dopamine transporter (DAT) (Q01959 whole entry): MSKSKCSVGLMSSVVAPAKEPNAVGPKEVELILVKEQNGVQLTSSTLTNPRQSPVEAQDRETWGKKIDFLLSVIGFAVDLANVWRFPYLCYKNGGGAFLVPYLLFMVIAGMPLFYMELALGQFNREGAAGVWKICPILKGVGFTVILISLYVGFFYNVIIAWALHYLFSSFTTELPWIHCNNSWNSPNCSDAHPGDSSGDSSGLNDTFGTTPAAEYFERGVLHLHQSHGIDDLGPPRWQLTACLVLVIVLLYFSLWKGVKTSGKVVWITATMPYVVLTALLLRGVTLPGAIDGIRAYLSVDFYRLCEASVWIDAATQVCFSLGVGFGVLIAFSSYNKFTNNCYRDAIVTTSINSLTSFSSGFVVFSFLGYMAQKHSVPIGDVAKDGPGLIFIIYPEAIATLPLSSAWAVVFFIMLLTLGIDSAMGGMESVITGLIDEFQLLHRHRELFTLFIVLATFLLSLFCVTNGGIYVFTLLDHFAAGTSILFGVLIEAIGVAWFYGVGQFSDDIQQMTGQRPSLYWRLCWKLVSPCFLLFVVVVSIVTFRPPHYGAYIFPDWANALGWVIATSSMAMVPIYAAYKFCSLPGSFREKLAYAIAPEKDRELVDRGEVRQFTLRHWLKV

With `CC(C)(C)c1ccc(C(=O)Nc2cc(Cl)c(-c3ccccc3)cc2C(=O)O)cc1` [Compound 4f] the inhibition at 10 µM [1] was 88%, the “microsomal stability, % parent remaining after 1 h” value [2] was 46.5% and the “plasma stability, % parent remaining after 3 h” value [3] was 80.8%. For the same compound, the inhibition at 10 µM [4] was 35.2 ± 8.3%, the “improvement in rTbHK1 potency” value [5] was 3.5 fold and the fraction unbound ([6]; 1 μM) was 0.01. For the same compound, the fraction unbound ([6]; 10 μM) was 0.009, the inhibition at 10 µM [7] was 86% and the “microsomal stability, % parent remaining after 1 h” value [8] was 55.5%. The “plasma stability, % parent remaining after 3 h” value [9] was 97.4%, the inhibition at 10 µM [10] was 53% and the Papp ([11]; PAMPA permeability (Pe), donor pH 6.2, acceptor pH 7.4) was 1.6 ×10⁻⁶ cm/s. For the same compound, the Papp ([11]; pH 7.4, PAMPA permeability (Pe), donor pH 7.4, acceptor pH 7.4) was 49 ×10⁻⁶ cm/s, the inhibition at 10 µM [12] was 57% and the solubility [13] was 9.6 µM (≈ 3.92 µg/mL). The inhibition at 10 µM [14] was 98%, the inhibition at 10 µM [15] was 90% and the EC50 [16] was greater than 25 µM. For the same compound, the inhibition at 10 µM [17] was 87%, the “% T. brucei BSF growth inhibition (10 μM)” value ([18]; 10 μM compound, 10 µM) was 95.4 ± 0.8% and the inhibition at 10 µM ([18]; Trypanosoma brucei, A-427, read-out: % T. brucei BSF growth inhibition (10 μM), 10 μM compound) was 95%. The percent inhibition [19] was 65%.
